# In the library only some 1.6% were active in any assay of this set; here they are far more common.
# Lipid droplet – modulators of hepatic lipid droplet formation. 240,000 tested, 0.4% active. AML12 mouse hepatocytes, oleate lipid droplets, BODIPY imaging. AID 1656. inhibition, % at 6.5 µM;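 active = lipid droplet intensity inhibited by at least 50%, with more than 500 cells counted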
#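 Test system: AML12 hepatocytes (mouse); reagent: oleate loading, 100 µM; dosing: one dose, 6.5 µM compound; incubation: overnight exposure; signal: fluorescence imaging, 20x objective, two fields per well; read-out basis: % inhibition of corrected integrated BODIPY droplet signal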
# TLR4 MyD88 comp – TLR4-MyD88 interaction inhibition in cells; 200,000 tested, 0.18% active; AID 861; HeLa CL3-4 TLR4/MyD88 BLA complementation, FRET ratio; O00206+Q99836; inhibition, % at 8.4 µM; in the data active = inhibition above about 25%;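 also: 0% = vehicle and 100% = reference inhibitor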
# TLR9-MyD88 inh – blocks human TLR9 binding to MyD88; CHO BLA complementation TLR9-MyD88, CCF4 FRET ratio; AID 504734; 340,000 tested, 0.21% active; inhibition, % at 4.98 µM; Q9NR96+Q99836;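 active = inhibition above the mean over all tested compounds plus 3 SD, cut at about 21% in these data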;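 also: 0% = DMSO only wells and 100% = clavulanate BLA inhibitor control wells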
# SR-BI DiI inh – blocks mouse SR-BI lipid uptake from DiI-HDL | Q61009 | ldlA[mSR-BI] CHO cells, DiI-HDL uptake fluorescence, 3 h | inhibition, % at 12.5 µM | 320,000 tested, 0.96% active | AID 488896;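 active = mean replicate inhibition of at least 70% and a set share of replicates each scoring 70 or more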;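 also: 0% = median of neutral control wells and 100% = median of positive control wells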
# NOD2-RIPK2 inh – blocks binding of human NOD2 to RIPK2 | O43353 | CHO BLA complementation NOD2-RIPK2, CCF4 ratio | inhibition, % at 4.98 µM | 360,000 tested, 0.38% active | AID 624267; in the data active = inhibition above about 21%;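 also: 0% = vehicle only and 100% = reference blocker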
# SR-BI uptake up – activators of SR-BI mediated HDL lipid uptake. AID 504775. activation, % at 12.5 µM. 320,000 tested, 0.096% active. CHO ldlA[mSR-BI] cells, DiI-HDL uptake fluorescence, 3 h; 100 = double the neutral-control signal;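 active = mean replicate activation of at least 60% and every replicate at or above 60%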;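 also: 0% = median plate neutral-control signal and 100% = twice that signal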
#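 System: LDL receptor-deficient CHO ldlA cells overexpressing murine SR-BI | Timing: 3 h uptake period with compound, 37 °C | Medium: HEPES-buffered (25 mM, pH 7.4) F12 plus 0.5% BSA | Dosing: Single-point compound dose | Signal: Bottom-read fluorescence, 550/595 nm | Read-out: Retained DiI signal reflecting DiI-HDL uptake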
# * = called active by the depositor; . = not tested or not shown.
SMILES,Lipid droplet,TLR4 MyD88 comp,TLR9-MyD88 inh,SR-BI DiI inh,NOD2-RIPK2 inh,SR-BI uptake up
CC(C)N1C(=O)S/C(=C\c2ccc(-c3ccc(Cl)c(C(=O)O)c3)o2)C1=O,10,.,-10,2,7,-2
COc1cc2c(cc1OC)CN(CC(=O)Nc1ccc(C)cc1)CC2,.,6,2,5,2,-5
O=C(NNC(=O)c1cc2ccccc2cc1O)c1cccs1,.,.,6,115*,11,-115
COc1ccc(NC(=O)c2cc(C3CCCCN3C(=O)OCCF)on2)c(C)c1 (stereo unspecified),.,.,.,.,1,.
Cc1c(NC(=O)COC(=O)c2cc(-c3ccc(-c4ccccc4)cc3)nc3ccccc23)c(=O)n(-c2ccccc2)n1C,0,-10,-4,51,2,-51
COc1cccc(C2C=C(c3cccs3)Nc3ncnn32)c1OC (stereo unspecified),.,3,45*,-33,48*,33
Fc1ccc(Br)cc1C1C=C(c2cccnc2)Nc2ncnn21 (stereo unspecified),.,-6,24*,-2,49*,2
COc1cc(OC)cc(C(=O)NC(=S)Nc2cc3oc4ccccc4c3cc2OC)c1,0,13,1,81*,-7,-81
O=C1CC(=Nc2ccccc2)NN1c1ccccc1,.,4,-2,108*,-7,-108
Cc1cc(F)ccc1NC(=O)c1ccc(NS(=O)(=O)c2cc(C(C)(C)C)ccc2C)cc1,21,-6,2,-12,-3,12
Cc1ccccc1/C=N/Nc1ccnc2cc(Cl)ccc12,3,8,7,25,-7,-25
O=C1CCCCN1CCC(=O)N1CCCC(N2CCN(c3ccccc3)CC2)C1 (stereo unspecified),-20,.,-1,-7,-9,7
OCCNc1ncnc2c1ncn2[C@H]1CN(Cc2ccc3c(c2)OCO3)C[C@@H](CO)O1,.,.,.,.,-3,.
CCc1c(C(=O)N/N=C/c2ccc(OCc3ccc(F)cc3)c(OC)c2)nnn1-c1nonc1N,4,.,-12,76*,-2,-76
O=C(NC1CCCCC1)NS(=O)(=O)c1ccc2c(c1)CCC2,.,.,3,-16,-4,16
CC(C)(C)C(=O)Cn1ncc(Cl)c(Cl)c1=O,-189,13,19,-36,7,36
O=C(Nc1ccc(Cl)cc1)N[C@@H]1c2c(ccc3ccccc23)OC[C@@H]1CO,.,3,-17,82*,2,-82
COCCN(CC(=O)Nc1cccc(C)c1C)C(=O)c1cc2c(s1)CCC2,.,.,0,6,7,-6
Cc1nc(C)c(-c2nnc(-c3ccc(C(C)(C)C)cc3)o2)cc1C(=O)NN,-17,-5,5,81*,-7,-81
O=C1c2ccc(-c3ccc(Cl)c(C(F)(F)F)c3)cc2S(=O)(=O)c2cccc(C(=O)N3CCN(c4ccc(Cl)cn4)CC3)c21,.,.,2,91*,-8,-91
Cc1cccc(N2C(=O)c3cccc4c(N5CCCCC5)c([N+](=O)[O-])cc(c34)C2=O)c1C,19,6,2,31,-4,-31
Cc1nc(NC(=O)c2ccco2)sc1-c1csc(Nc2ccc(Cl)cc2)n1,.,3,2,84*,-2,-84
Cc1ccc(S(=O)(=O)N2CCOCC2)cc1C(=O)OCC(=O)N1CCc2ccccc2C1,12,4,-2,76*,5,-76
O=C(NCc1ccccc1)c1ccc2nc(N3CCOCC3)sc2c1,9,.,-13,.,7,.
COCCNC(=O)C1CCCN(Cc2ccccc2-c2ccccc2)CC1 (stereo unspecified),.,.,.,.,-6,.
Cc1nn(-c2ccccc2)c(C)c1/C=N\N1CCN(c2ccc(Cl)cc2)CC1,-10,8,11,80*,6,-80
